Test results published in BindingDB's records for doi:10.1021/jm1008924 (Genentech, 2011).

Columns and labels:
Sonic hedgehog protein [1] = molecular target: T1, Sonic hedgehog protein (Homo sapiens, UniProt Q15465); assay: Inhibition of human SHH pathway in mouse S12 cells assessed as GLI-mediated transcriptional activity after 48 hrs by luciferase reporter gene assay in presence of 0.5 mg/mL human alpha-1-acid glycoprotein
Summary of the method: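 Mouse C3H10T1/2-derived S12 cells carrying a stably integrated GLI-luciferase reporter. Grown in high-glucose DMEM with 10% FBS, replated, then switched to 0.5% FBS to induce cilia. Shh, human AAG (0, 0.5, 1 or 5 mg/mL) and compound added. Luciferase (Dual-Glo) read after 48 h. Mean of four experiments ±SD.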

Sonic hedgehog protein [2] = molecular target: T1, Sonic hedgehog protein; assay: Inhibition of human SHH pathway in mouse S12 cells assessed as GLI-mediated transcriptional activity after 48 hrs by luciferase reporter gene assay

T1 sequence (Q15465 24-197 limits assumed): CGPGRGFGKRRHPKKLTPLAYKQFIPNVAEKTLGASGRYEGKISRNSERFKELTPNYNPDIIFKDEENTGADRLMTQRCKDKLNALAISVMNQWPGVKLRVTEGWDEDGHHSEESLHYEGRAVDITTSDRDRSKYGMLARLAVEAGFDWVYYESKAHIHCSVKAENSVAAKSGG

CS(=O)(=O)c1ccc(C(=O)Nc2ccc(Cl)c(-c3ccccn3)c2)c(Cl)c1 [2-chloro-N-(4-chloro-3-(pyridin-2-yl)phenyl)-4-(methylsulfonyl)benzamide]
IC50 (Sonic hedgehog protein [1]): 1750 nM | IC50 (Sonic hedgehog protein [2]): 15 nM
